{"source": "ChEMBL document CHEMBL3860061", "about": "“A Novel Parkinson's Disease Drug Candidate with Potent Anti-neuroinflammatory Effects through the Src Signaling Pathway” (J Med Chem, 2016)", "key": {"Mus musculus [1]": {"test_system": "Mus musculus", "assay": "In vivo inhibition of Src in MPTP/probenecid-induced chronic C57/BL mouse Parkinson's disease model assessed as effect on PTEN expression level in midbrain at 5 to 20 mg/kg dosed once daily for 7 weeks post 10 doses of MPTP/probenecid for 5 weeks by iTRAQ-labelled 2D-LC/MS/MS analysis", "format": "functional, organism-based"}, "Mus musculus [2]": {"test_system": "Mus musculus", "assay": "Nephrotoxicity in ICR mouse at 250 to 1000 mg/kg administered through oral gavage for 14 consecutive days", "format": "toxicity, organism-based", "conditions": "in vivo", "method_in_brief": "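Mice dosed by oral gavage at 250, 500 and 1000 mg/kg for 14 consecutive days. General condition monitored throughout; liver and kidney clinical chemistry assessed.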"}, "Mus musculus [3]": {"test_system": "Mus musculus", "assay": "Neuroprotective activity in MPTP/probenecid-induced chronic C57/BL mouse Parkinson's disease model assessed as reversal of decline of TH-positive neuron levels in substantia nigra at 10 to 20 mg/kg dosed once daily for 7 weeks post 10 doses of MPTP/probenecid for 5 weeks measured after last MPTP/probenecid dose by 3,3'-diaminobenzidine staining based light microscopic analysis", "format": "functional, organism-based", "method_in_brief": "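Male C57/BL mice (22–25 g) received 10 doses of MPTP hydrochloride (25 mg/kg in saline, s.c.) plus probenecid (250 mg/kg in DMSO, i.p.) over 5 weeks. Only mice showing rotarod dysfunction afterwards were used, randomized, and dosed daily for 7 weeks with test agent in 0.5% CMC-Na. Fixed brains were cut at 40 µm; nigral coronal sections were stained with anti-TH, developed with DAB/peroxide, and positive cells counted blind.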"}, "Mus musculus [4]": {"test_system": "Mus musculus", "assay": "Effect on ROCK1 protein expression level in midbrain of MPTP/probenecid-induced chronic C57/BL mouse Parkinson's disease model at 5 to 20 mg/kg dosed once daily for 7 weeks post 10 doses of MPTP/probenecid for 5 weeks by iTRAQ-labelled 2D-LC/MS/MS analysis", "format": "functional, organism-based"}, "Mus musculus [5]": {"test_system": "Mus musculus", "assay": "In vivo inhibition of Src in MPTP/probenecid-induced chronic C57/BL mouse Parkinson's disease model assessed as effect on PTEN expression level in midbrain at 5 to 20 mg/kg co-administered with L-DOPA once in a day for 7 weeks post 10 doses of MPTP for 5 weeks by Western blot analysis", "format": "functional, organism-based"}, "[6]": {"assay": "Toxicity in ICR mouse assessed as mortality administered through oral gavage", "format": "organism-based", "conditions": "in vivo"}, "Mus musculus [7]": {"test_system": "Mus musculus", "assay": "Neuroprotective activity in alpha-syn A53T transgenic B6C3H mouse assessed as improvement in motor behavior at 5 to 20 mg/kg dosed once daily for 12 consecutive weeks by rotarod test", "format": "functional, organism-based", "method_in_brief": "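Male B6;C3H mice overexpressing mutant alpha-syn (A53T), housed on a 12-h light/dark cycle at 24 °C and 60% humidity, were acclimatised for 1 week. Daily dosing ran 12 consecutive weeks from 4 months of age. Wild-type mice received 0.5% CMC-Na, and L-DOPA 20 mg/kg was the reference. Rotarod ran at 14 rpm for up to 120 s, recording latency to first fall. Each mouse had three trials with 1 h rest between them. n = 15; mean ± SD.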"}, "Mus musculus [8]": {"test_system": "Mus musculus", "assay": "Effect on Src protein expression level in midbrain of MPTP/probenecid-induced chronic C57/BL mouse Parkinson's disease model at 5 to 20 mg/kg dosed once daily for 7 weeks post 10 doses of MPTP/probenecid for 5 weeks by iTRAQ-labelled 2D-LC/MS/MS analysis", "format": "functional, organism-based"}, "Mus musculus [9]": {"test_system": "Mus musculus", "assay": "Neuroprotective activity in MPTP-induced subacute C57/BL mouse Parkinson's disease model assessed as reversal of decline of TH-positive neuron levels in substantia nigra at 10 to 20 mg/kg […] dosed 30 mins prior to each MPTP injection for 5 days and administered continuously for 7 days post last MPTP dose by 3,3'-diaminobenzidine staining based light microscopic analysis", "format": "functional, organism-based", "method_in_brief": "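Sub-acute MPTP model (30 mg/kg i.p. × 5 days) with agent (5–20 mg/kg) or L-DOPA pre-dosing and 7 days of continued dosing. Fixed brains cut at 40 µm on a freezing microtome; coronal nigral sections stained with anti-TH and DAB/peroxide; TH-positive cells counted blind by light microscopy.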"}, "Mus musculus [10]": {"test_system": "Mus musculus", "assay": "Neuroprotective activity in MPTP-induced subacute C57/BL mouse Parkinson's disease model assessed as improvement in motor behavior at 5 to 20 mg/kg […] dosed 30 mins prior to each MPTP injection for 5 days and administered continously for 7 days post last MPTP dose by pole test", "format": "functional, organism-based", "method_in_brief": "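Sub-acute MPTP model (30 mg/kg i.p. × 5 days) in male C57/BL mice. Agent (5–20 mg/kg) or L-DOPA 20 mg/kg given 30 min before each injection and for 7 days after. Rotarod at 14 rpm, up to 120 s, fall latency over three trials 1 h apart. Pole test: 50 cm pole, descent scored 1–5, two trials 1 h apart, pre-trained. n = 15.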"}, "Mus musculus [11]": {"test_system": "Mus musculus", "assay": "Increase in dopamine levels in alpha-syn A53T transgenic B6C3H mouse striatum at 10 to 20 mg/kg dosed once daily for 12 consecutive weeks by HPLC analysis", "format": "functional, organism-based", "method_in_brief": "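α-syn A53T transgenic B6;C3H mice, dosed from 4 months of age once daily for 12 weeks with agent (5–20 mg/kg) or L-DOPA 20 mg/kg in 0.5% CMC-Na. Striatum sonicated in 0.6 N perchloric acid, phosphate/citrate/EDTA solution added, centrifuged; dopamine by HPLC, n = 8.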"}, "Mus musculus [12]": {"test_system": "Mus musculus", "assay": "Antineuro-inflammatrory activity in MPTP/probenecid-induced chronic C57/BL mouse Parkinson's disease model assessed as decrease in IL-1beta level in midbrain at 10 to 20 mg/kg dosed once daily for 7 weeks post 10 doses of MPTP/probenecid for 5 weeks measured after last MPTP/probenecid dose for 5 weeks by ELISA", "format": "functional, organism-based", "method_in_brief": "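Male C57/BL mice (22–25 g) received 10 doses of MPTP hydrochloride (25 mg/kg in saline, s.c.) plus probenecid (250 mg/kg in DMSO, i.p.) over 5 weeks. Only mice failing the rotarod afterwards were randomised to agent (5, 10, 20 mg/kg) or L-DOPA 20 mg/kg in 0.5% CMC-Na, once daily for 7 weeks. Midbrain lysate in non-denaturing buffer with protease inhibitor; IL-1β or TNF-α by ELISA, n = 6.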"}, "Mus musculus [13]": {"test_system": "Mus musculus", "assay": "Neuroprotective activity in MPTP/probenecid-induced chronic C57/BL mouse Parkinson's disease model assessed as improvement in motor behavior at 5 to 20 mg/kg dosed once daily for 7 weeks post 10 doses of MPTP/probenecid for 5 weeks measured after last MPTP/probenecid dose by pole test", "format": "functional, organism-based", "method_in_brief": "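Chronic MPTP/probenecid model (10 doses over 5 weeks), then agent (5–20 mg/kg) or L-DOPA 20 mg/kg daily for 7 weeks. Rotarod at 14 rpm, up to 120 s, fall latency from three trials 1 h apart. Pole test: gauze-wrapped 50 cm pole, descent scored 1–5, two trials 1 h apart after pre-training. n = 15.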"}}, "note": "Activity calls are given as the source filed them. The calls are words filed in the database; no cut-off is given here."}
{"compound": "COc1cc(OC)c(CN[C@@H](CO)C(=O)O)c(OC)c1", "values": [{"measurement": "inhibition", "setting": "Mus musculus [1]", "result": "Active"}, {"measurement": "Activity", "setting": "Mus musculus [2]", "result": "Non-Toxic"}, {"measurement": "Activity", "setting": "Mus musculus [3]", "result": "Active"}, {"measurement": "Activity", "setting": "Mus musculus [4]", "result": "Active"}, {"measurement": "inhibition", "setting": "Mus musculus [5]", "result": "Active"}, {"measurement": "LD50", "setting": "[6]", "result": "> 5000", "unit": "mg/kg"}, {"measurement": "Activity", "setting": "Mus musculus [7]", "result": "Active"}, {"measurement": "Activity", "setting": "Mus musculus [8]", "result": "Active"}, {"measurement": "Activity", "setting": "Mus musculus [9]", "result": "Active"}, {"measurement": "Activity", "setting": "Mus musculus [10]", "result": "Active"}, {"measurement": "Activity", "setting": "Mus musculus [11]", "result": "Active"}, {"measurement": "Activity", "setting": "Mus musculus [12]", "result": "Active"}, {"measurement": "Activity", "setting": "Mus musculus [13]", "result": "Active"}]}
